Source: ChEMBL document CHEMBL1145922, “1,2-benzisoxazole phosphorodiamidates as novel anticancer prodrugs requiring bioreductive activation” (J Med Chem, 2003)

What was measured:
Type in all cases: functional
Rattus norvegicus [1] = organism: Rattus norvegicus; test: Percent formation of compound upon incubation of 15 with phenobarbit-induced rat liver microsomal fraction in oxic condition in presence of SKF-525A at a concentration of 1 mM
Summary of the method: (§1)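 Phenobarbital-induced rat liver microsomes; inhibitors SKF-525A (in methanol) or pCMBA (in DMF) at 0–4 mM final. pCMBA preincubated 30 min before NADPH; SKF-525A incubated 15 min with microsomes and NADPH. Hypoxic samples nitrogen-purged. Substrate 2.5 mM added, 30 min at 37 °C. Ketone metabolite by HPLC at 254 nm as percent of substrate; % inhibition relative to no inhibitor. Mean of two experiments.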

Rattus norvegicus [2] = organism: Rattus norvegicus; test: Tested for formation of compound upon incubation of compound 15 for 30 minutes with rat liver subcellular fractions in oxic condition in the absence of cofactor
Summary of the method: (§2)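 Phenobarbital-induced rat liver S-9, microsomal or cytosolic fraction with 5 mM cofactor (NADPH, NADH, benzaldehyde or 2-hydroxypyrimidine) or none. Substrate 2.5 mM final, added from methanol/water 50:50. Hypoxic vials purged with nitrogen 15–20 min. 30 min at 37 °C, quenched with ice-cold methanol. Ketone metabolite by HPLC at 254 nm as percent of equimolar substrate.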

Rattus norvegicus [3] = organism: Rattus norvegicus; test: Tested for formation of compound upon incubation of compound 15 for 30 minutes with uninduced rat liver S-9 fractions in oxic condition in the presence of NADPH
Summary of the method: (§3)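 Uninduced rat liver S-9 (22.5 mg/mL protein, 2 mL) with 5 mM NADPH or no cofactor, substrate 2.5 mM final; hypoxic samples nitrogen-purged 15–20 min in septum-sealed vials, else aerobic; 30 min at 37 °C. Methanol quench, centrifugation, C-18 HPLC with UV 254 nm; metabolite as percent of equimolar substrate. NADPH runs three experiments, no-cofactor runs two.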

Rattus norvegicus [4] = organism: Rattus norvegicus; test: Percent inhibition of formation of compound upon incubation of 15 with phenobarbit-induced rat liver microsomal fraction in oxic condition in presence of SKF-525A at a concentration of 1 mM; summary of the method: as §1
Rattus norvegicus [5] = organism: Rattus norvegicus; test: Percent formation of compound upon incubation of 15 with phenobarbit-induced rat liver microsomal fraction in hypoxic condition in presence of SKF-525A at a concentration of 4 mM; summary of the method: as §1
Rattus norvegicus [6] = organism: Rattus norvegicus; test: Percent formation of compound upon incubation of 15 with phenobarbit-induced rat liver microsomal fraction in hypoxic condition in presence of SKF-525A at a concentration of 1 mM; summary of the method: as §1
Rattus norvegicus [7] = organism: Rattus norvegicus; test: Tested for formation of compound upon incubation of compound 15 for 30 minutes with rat liver subcellular fractions in hypoxic condition in the presence of 2-hydroxypyrimidine; summary of the method: as §2
Rattus norvegicus [8] = organism: Rattus norvegicus; test: Percent formation of compound upon incubation of 15 with phenobarbit-induced rat liver microsomal fraction in oxic condition in presence of pCMBA at a concentration of 4 mM; summary of the method: as §1
Rattus norvegicus [9] = organism: Rattus norvegicus; test: Tested for formation of compound upon incubation of compound 15 for 30 minutes with rat liver subcellular fractions in oxic condition in the presence of NADPH
Summary of the method: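 Phenobarbital-induced rat liver S-9 fraction (2 mL) with 5 mM cofactor (NADPH, NADH, benzaldehyde or 2-hydroxypyrimidine), substrate 2.5 mM final, added in methanol/water 50:50; aerobic, 30 min at 37 °C. Quenched with ice-cold methanol, proteins spun down, supernatant analysed by reverse-phase C-18 HPLC, UV 254 nm; ketone metabolite given as percent of equimolar substrate; three experiments.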

Rattus norvegicus [10] = organism: Rattus norvegicus; test: Percent formation of compound upon incubation of 15 with phenobarbit-induced rat liver microsomal fraction in hypoxic condition in presence of pCMBA at a concentration of 0 mM; summary of the method: as §1
Rattus norvegicus [11] = organism: Rattus norvegicus; test: Tested for formation of compound upon incubation of compound 15 for 30 minutes with uninduced rat liver S-9 fractions in oxic condition in the absence of cofactor; summary of the method: as §3
Rattus norvegicus [12] = organism: Rattus norvegicus; test: Percent formation of compound upon incubation of 15 with phenobarbit-induced rat liver microsomal fraction in oxic condition in presence of SKF-525A at a concentration of 4 mM; summary of the method: as §1
Rattus norvegicus [13] = organism: Rattus norvegicus; test: Tested for formation of compound upon incubation of compound 15 for 30 minutes with uninduced rat liver S-9 fractions in hypoxic condition in the presence of NADPH; summary of the method: as §3
Rattus norvegicus [14] = organism: Rattus norvegicus; test: Tested for formation of compound upon incubation of compound 15 for 30 minutes with rat liver cystolic fractions in hypoxic condition in the presence of NADPH; summary of the method: as §2
Rattus norvegicus [15] = organism: Rattus norvegicus; test: Percent inhibition of formation of compound upon incubation of 15 with phenobarbit-induced rat liver microsomal fraction in hypoxic condition in presence of pCMBA at a concentration of 2 mM; summary of the method: as §1
Rattus norvegicus [16] = organism: Rattus norvegicus; test: Tested for formation of compound upon incubation of compound 15 for 30 minutes with rat liver microsomal fractions in hypoxic condition in the presence of NADPH; summary of the method: as §2
Rattus norvegicus [17] = organism: Rattus norvegicus; test: Percent inhibition of formation of compound upon incubation of 15 with phenobarbit-induced rat liver microsomal fraction in oxic condition in presence of SKF-525A at a concentration of 4 mM; summary of the method: as §1
Rattus norvegicus [18] = organism: Rattus norvegicus; test: Percent formation of compound upon incubation of 15 with phenobarbit-induced rat liver microsomal fraction in oxic condition in presence of SKF-525A at a concentration of 0 mM; summary of the method: as §1
Rattus norvegicus [19] = organism: Rattus norvegicus; test: Percent inhibition of formation of compound upon incubation of 15 with phenobarbit-induced rat liver microsomal fraction in hypoxic condition in presence of pCMBA at a concentration of 1 mM; summary of the method: as §1
Rattus norvegicus [20] = organism: Rattus norvegicus; test: Percent inhibition of formation of compound upon incubation of 15 with phenobarbit-induced rat liver microsomal fraction in hypoxic condition in presence of SKF-525A at a concentration of 0 mM; summary of the method: as §1
Rattus norvegicus [21] = organism: Rattus norvegicus; test: Percent formation of compound upon incubation of 15 with phenobarbit-induced rat liver microsomal fraction in hypoxic condition in presence of pCMBA at a concentration of 1 mM; summary of the method: as §1
Rattus norvegicus [22] = organism: Rattus norvegicus; test: Percent formation of compound upon incubation of 15 with phenobarbit-induced rat liver microsomal fraction in oxic condition in presence of pCMBA at a concentration of 0 mM; summary of the method: as §1
Rattus norvegicus [23] = organism: Rattus norvegicus; test: Percent formation of compound upon incubation of 15 with phenobarbit-induced rat liver microsomal fraction in oxic condition in presence of pCMBA at a concentration of 2 mM; summary of the method: as §1
Rattus norvegicus [24] = organism: Rattus norvegicus; test: Percent inhibition of formation of compound upon incubation of 15 with phenobarbit-induced rat liver microsomal fraction in oxic condition in presence of SKF-525A at a concentration of 2 mM; summary of the method: as §1
Rattus norvegicus [25] = organism: Rattus norvegicus; test: Percent inhibition of formation of compound upon incubation of 15 with phenobarbit-induced rat liver microsomal fraction in hypoxic condition in presence of SKF-525A at a concentration of 4 mM; summary of the method: as §1
Rattus norvegicus [26] = organism: Rattus norvegicus; test: Percent formation of compound upon incubation of 15 with phenobarbit-induced rat liver microsomal fraction in hypoxic condition in presence of SKF-525A at a concentration of 2 mM; summary of the method: as §1
Rattus norvegicus [27] = organism: Rattus norvegicus; test: Percent inhibition of formation of compound upon incubation of 15 with phenobarbit-induced rat liver microsomal fraction in oxic condition in presence of pCMBA at a concentration of 4 mM; summary of the method: as §1
Rattus norvegicus [28] = organism: Rattus norvegicus; test: Percent formation of compound upon incubation of 15 for 60 minutes with rat P450 reductase microsomes in oxic condition in presence of NADPAH
Summary of the method: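 Human or rat P450 reductase microsomes at 1 mg/mL protein, substrate 0.25 mM and cofactor 0.5 mM; pCMBA 2 mM where stated. Anaerobic samples purged with nitrogen 15–20 min in septum-sealed vials. 60 min at 37 °C, stopped with ice-cold methanol. Ketone metabolite quantified by HPLC (C-18, methanol/water 50:50, UV 254 nm) as percent of equimolar substrate. Mean of two experiments.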

For `CCC(=O)c1ccccc1O`, which Formation (Rattus norvegicus [1]) is on record?
The Formation was 36.9%.

And the Formation (Rattus norvegicus [2])?
Its Formation is 0.5%.

And the Formation (Rattus norvegicus [3])?
The Formation was 9.1%.

What about the inhibition (Rattus norvegicus [4]) of the same compound?
The inhibition was 18%.

What about the Formation (Rattus norvegicus [5]) of the same compound?
The Formation was 45%.

And the Formation (Rattus norvegicus [6])?
The Formation was 54.6%.

What about the Formation (Rattus norvegicus [7]) of the same compound?
The Formation was 0.5%.

And the Formation (Rattus norvegicus [8])?
The Formation was 0.7%.

What about the Formation (Rattus norvegicus [9]) of the same compound?
The Formation was 80.9%.

And the Formation (Rattus norvegicus [10])?
Its Formation is 93.2%.

And the Formation (Rattus norvegicus [11])?
The Formation was 1.6%.

What about the Formation (Rattus norvegicus [12]) of the same compound?
The Formation was 26.9%.

And the Formation (Rattus norvegicus [13])?
Its Formation is 9.4%.

And the Formation (Rattus norvegicus [14])?
Its Formation is 3.6%.

And the inhibition (Rattus norvegicus [15])?
Its inhibition is 99%.

And the Formation (Rattus norvegicus [16])?
Its Formation is 93%.

And the inhibition (Rattus norvegicus [17])?
The inhibition was 40%.

What about the Formation (Rattus norvegicus [18]) of the same compound?
Its Formation is 44.9%.

What about the inhibition (Rattus norvegicus [19]) of the same compound?
Its inhibition is 99%.

And the inhibition (Rattus norvegicus [20])?
The inhibition was 0%.

And the Formation (Rattus norvegicus [21])?
The Formation was 0.7%.

And the Formation (Rattus norvegicus [22])?
The Formation was 68.8%.

What about the Formation (Rattus norvegicus [23]) of the same compound?
Its Formation is 0.5%.

And the inhibition (Rattus norvegicus [24])?
The inhibition was 14%.

And the inhibition (Rattus norvegicus [25])?
Its inhibition is 36%.

What about the Formation (Rattus norvegicus [26]) of the same compound?
Its Formation is 50.3%.

And the inhibition (Rattus norvegicus [27])?
The inhibition was 99%.

What about the Formation (Rattus norvegicus [28]) of the same compound?
Its Formation is 1.5%.
